Source: ChEMBL document CHEMBL4342521 (J Med Chem, 2020)
Active and inactive are the calls of the source.

Legend:
RS4-11 [1] = assay: Antiproliferative activity agaisnt human RS4:11 cells expressing wild type p53/FLT3 assessed as cell death at 10 uM after 48 hrs by CellTiter-blue assay; type: functional, cell-based
MV4-11 [2] = assay: Induction of apoptosis in human MV4-11 cells harboring wild type p53/FLT3-ITD mutant assessed as c-FLIP degradation at 50 to 200 nM after 24 hrs by Western blot analysis; type: functional, cell-based
Summary of the method: (§1)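 Cells (1,500,000 per well) grown 12 h, then drug-treated as specified. Lysed in RIPA buffer, sonicated, centrifuged, protein normalized by BCA. Run on 4–12% Bis-Tris gels in MES, transferred, probed overnight at 4 °C with primary antibodies at 1/1000. Actin served as reference for LC3-II quantitation.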

MOLM-14 = assay: Antiproliferative activity agaisnt human MOLM14 cells expressing wild type p53/FLT3-ITD mutant assessed as cell death at 10 uM after 48 hrs by CellTiter-blue assay; type: functional, cell-based
OVCAR-5 = assay: Antiproliferative activity against human OVCAR5 cells assessed as reduction in cell viability after 48 hrs by CellTiter-Blue assay; type: functional; conditions: OVCAR-5, 48 h, read-out: LC50 (the source's name)
Summary of the method: (§2)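 Cells grown in RPMI1640 with 10% FBS at 37 °C, 5% CO₂. 5,000–10,000 cells/well were pre-incubated overnight, and a time-zero CellTiter-Blue read was taken. Six 10-fold dilutions (top final 10 μM) were applied for 48 h, followed by 0.125 mg/mL CellTiter-Blue for 2–4 h. Resorufin fluorescence was read at ex 560/em 590 nm. […] Triplicates.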

U-251 = assay: Antiproliferative activity against human U251 cells assessed as reduction in cell viability after 48 hrs by CellTiter-Blue assay; type: functional; conditions: U-251, 48 h, read-out: LC50 (the source's name)
Summary of the method: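 NCI-60 panel lines grown in RPMI1640 with 10% FBS at 37 °C, 5% CO₂. Seeded at 5,000–10,000 cells/well and pre-incubated overnight. Exposed for 48 h to six 10-fold dilutions (top final 10 μM), with a time-zero plate read at dosing. CellTiter-Blue (0.125 mg/mL) for 2–4 h, fluorescence 560/590 nm, triplicate curves.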

NCI-H226 = assay: Antiproliferative activity against human NCI-H226 cells assessed as reduction in cell viability after 48 hrs by CellTiter-Blue assay; type: functional; conditions: NCI-H226, 48 h, read-out: LC50 (the source's name); summary of the method: as §2
HL-60 = assay: Upregulation of P21WAF1/Cip1 protein expression in p53 null human HL60 cells harboring wild type FLT3 at 50 to 200 nM after 24 hrs by Western blot analysis; type: functional, cell-based
Summary of the method: (§3)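 RS4;11 cells were cultured in RPMI-1640 with 10% FBS and HL-60 cells in IMDM with 20% FBS. Cells were plated at 1,500,000 per well, grown 12 h, then drug-treated. Lysis was in RIPA buffer with sonication and centrifugation, and loading was normalized by BCA. Lysates were run on 4–12% Bis-Tris gels in MES buffer and transferred, and membranes were probed overnight at 4 °C with 1/1000 primary antibodies.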

A549 = assay: Antiproliferative activity against human A549 cells assessed as reduction in cell viability after 48 hrs by CellTiter-Blue assay; type: functional; conditions: A549, 48 h, read-out: LC50 (the source's name); summary of the method: as §2
MCF7 = assay: Antiproliferative activity against human MCF7 cells assessed as reduction in cell viability after 48 hrs by CellTiter-Blue assay; type: functional; conditions: MCF7, 48 h, read-out: LC50 (the source's name); summary of the method: as §2
MV4-11 [3] = assay: Inhibition of p53 degradation in human MV4-11 cells at 200 nM after 24 hrs in presence of 5 nM bortezomib by Western blot analysis; type: functional, cell-based; summary of the method: as §1
RS4-11 [4] = assay: Upregulation of P21WAF1/Cip1 protein expression in human RS4:11 cells harboring wild type p53/FLT3 at 50 to 200 nM after 24 hrs by Western blot analysis; type: functional, cell-based; summary of the method: as §3
Histone deacetylase 5 = Histone deacetylase 5 (Homo sapiens, UniProt Q9UQL6); assay: (§4) Inhibition of recombinant human HDAC5 using Boc-Lys (trifluoroacetyl)-AMC as substrate preincubated for 1 hr followed by substrate addition and measured after 2 hrs by fluorescence based micro plate reader analysis
Sequence of Histone deacetylase 5 (Q9UQL6 whole entry): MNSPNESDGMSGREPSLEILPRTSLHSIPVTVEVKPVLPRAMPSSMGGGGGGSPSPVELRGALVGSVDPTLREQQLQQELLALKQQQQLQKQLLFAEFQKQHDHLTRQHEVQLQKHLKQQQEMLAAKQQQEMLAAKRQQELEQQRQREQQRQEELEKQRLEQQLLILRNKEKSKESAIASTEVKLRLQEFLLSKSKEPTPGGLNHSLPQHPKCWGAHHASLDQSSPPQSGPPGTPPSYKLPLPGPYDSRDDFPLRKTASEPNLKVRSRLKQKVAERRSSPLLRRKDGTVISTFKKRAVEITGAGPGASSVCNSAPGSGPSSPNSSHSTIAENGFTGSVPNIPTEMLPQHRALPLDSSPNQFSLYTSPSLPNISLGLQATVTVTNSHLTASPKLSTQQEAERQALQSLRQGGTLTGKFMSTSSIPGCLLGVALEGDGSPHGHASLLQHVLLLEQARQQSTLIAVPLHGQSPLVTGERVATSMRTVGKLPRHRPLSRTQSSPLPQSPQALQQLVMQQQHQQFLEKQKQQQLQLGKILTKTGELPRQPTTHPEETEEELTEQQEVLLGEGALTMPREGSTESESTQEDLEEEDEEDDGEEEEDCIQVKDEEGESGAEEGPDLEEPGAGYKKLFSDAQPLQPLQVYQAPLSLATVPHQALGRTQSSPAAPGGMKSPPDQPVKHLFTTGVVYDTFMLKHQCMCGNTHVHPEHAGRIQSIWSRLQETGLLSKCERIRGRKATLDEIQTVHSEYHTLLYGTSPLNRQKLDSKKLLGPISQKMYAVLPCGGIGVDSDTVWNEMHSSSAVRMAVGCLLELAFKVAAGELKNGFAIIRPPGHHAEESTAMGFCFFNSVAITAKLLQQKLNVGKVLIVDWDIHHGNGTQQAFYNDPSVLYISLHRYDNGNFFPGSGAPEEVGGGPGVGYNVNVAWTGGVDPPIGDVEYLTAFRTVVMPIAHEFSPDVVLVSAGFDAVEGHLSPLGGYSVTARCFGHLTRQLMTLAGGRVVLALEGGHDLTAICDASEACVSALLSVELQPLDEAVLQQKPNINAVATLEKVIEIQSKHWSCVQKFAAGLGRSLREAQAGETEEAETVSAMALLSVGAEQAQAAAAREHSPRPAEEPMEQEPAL
Summary of the method: (§5)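 Recombinant enzyme was preincubated with serially varied inhibitor for 1 h at 30 °C. Boc-Lys(trifluoroacetyl)-AMC was then added to a final 50 μM and incubated 2 h at 30 °C. The reaction was stopped with developer containing trypsin and TSA, and fluorescence (ex 360/em 460 nm) was read 30 min later. Inhibition was taken relative to control wells and fitted to a variable-slope log(inhibitor) curve. Values are the mean of at least three experiments.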

SK-MEL-28 = assay: Antiproliferative activity against human SK-MEL-28 cells assessed as reduction in cell viability after 48 hrs by CellTiter-Blue assay; type: functional; conditions: SK-MEL-28, 48 h, read-out: LC50 (the source's name); summary of the method: as §2
K562 = assay: Antiproliferative activity against human K562 cells assessed as reduction in cell viability after 48 hrs by CellTiter-Blue assay; type: functional; conditions: K562, 48 h, read-out: LC50 (the source's name); summary of the method: as §2
MV4-11 [5] = assay: Down regulation of STAT5 in human MV4-11 cells harboring wild type p53/FLT3-ITD mutant at 50 to 200 nM after 24 hrs by Western blot analysis; type: functional, cell-based; summary of the method: as §1
ACHN = assay: Antiproliferative activity against human ACHN cells assessed as reduction in cell viability after 48 hrs by CellTiter-Blue assay; type: functional; conditions: read-out: LC50 (the source's name); summary of the method: as §2
MV4-11 [6] = assay: Inhibition of p53 degradation in human MV4-11 cells harboring wild type p53/FLT3-ITD mutant assessed as cleavage of pro caspase-3 at 100 nM after 24 hrs in presence of MDM2 inhibitor RG7388 by Western blot analysis; type: functional, cell-based; summary of the method: as §1
DU-145 = assay: Antiproliferative activity against human DU145 cells assessed as reduction in cell viability after 48 hrs by CellTiter-Blue assay; type: functional; conditions: DU-145, 48 h, read-out: LC50 (the source's name); summary of the method: as §2
LOX IMVI = assay: Antiproliferative activity against human LOXIMVI cells assessed as reduction in cell viability after 48 hrs by CellTiter-Blue assay; type: functional; conditions: read-out: LC50 (the source's name); summary of the method: as §2
OVCAR-8 = assay: Antiproliferative activity against human OVCAR8 cells assessed as reduction in cell viability after 48 hrs by CellTiter-Blue assay; type: functional; conditions: OVCAR-8, 48 h, read-out: LC50 (the source's name); summary of the method: as §2
NCI/ADR-RES = assay: Antiproliferative activity against human NCI/ADR-RES cells assessed as reduction in cell viability after 48 hrs by CellTiter-Blue assay; type: functional; conditions: read-out: LC50 (the source's name); summary of the method: as §2
Histone deacetylase 9 = Histone deacetylase 9 (Homo sapiens, UniProt Q9UKV0); assay: as §4, with “C-terminal His-tagged HDAC9 (604 to 1066 residues) expressed in baculovirus infected Sf9 cells” for “HDAC5”; summary of the method: as §5
Sequence of Histone deacetylase 9 (Q9UKV0 whole entry, the tested form may be a part): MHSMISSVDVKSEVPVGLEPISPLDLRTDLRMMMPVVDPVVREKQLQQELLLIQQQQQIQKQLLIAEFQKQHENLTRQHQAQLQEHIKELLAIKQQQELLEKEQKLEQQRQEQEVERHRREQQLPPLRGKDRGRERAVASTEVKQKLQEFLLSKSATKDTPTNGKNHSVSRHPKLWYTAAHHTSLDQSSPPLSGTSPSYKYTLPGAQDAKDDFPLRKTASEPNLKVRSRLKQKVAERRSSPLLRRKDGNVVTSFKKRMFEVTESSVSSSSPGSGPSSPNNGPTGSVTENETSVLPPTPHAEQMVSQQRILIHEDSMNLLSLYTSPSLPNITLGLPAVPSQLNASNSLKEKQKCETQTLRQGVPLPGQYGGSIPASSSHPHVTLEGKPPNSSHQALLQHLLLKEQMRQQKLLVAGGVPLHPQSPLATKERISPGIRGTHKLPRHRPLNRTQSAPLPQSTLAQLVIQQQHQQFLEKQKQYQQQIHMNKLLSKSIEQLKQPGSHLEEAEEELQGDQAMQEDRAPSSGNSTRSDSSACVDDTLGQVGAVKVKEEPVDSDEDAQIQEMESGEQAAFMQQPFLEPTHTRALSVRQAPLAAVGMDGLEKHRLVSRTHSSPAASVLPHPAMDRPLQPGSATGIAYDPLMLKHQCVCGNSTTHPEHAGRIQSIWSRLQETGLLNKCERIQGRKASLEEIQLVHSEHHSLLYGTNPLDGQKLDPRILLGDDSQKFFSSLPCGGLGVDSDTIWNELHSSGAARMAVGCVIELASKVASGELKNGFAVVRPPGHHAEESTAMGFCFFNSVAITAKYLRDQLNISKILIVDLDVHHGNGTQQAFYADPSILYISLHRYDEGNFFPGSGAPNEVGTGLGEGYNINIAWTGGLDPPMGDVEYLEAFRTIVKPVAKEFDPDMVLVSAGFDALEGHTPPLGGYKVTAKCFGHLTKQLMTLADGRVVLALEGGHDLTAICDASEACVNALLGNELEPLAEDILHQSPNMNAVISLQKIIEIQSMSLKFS

MV4-11 [7] = assay: Induction of apoptosis in human MV4-11 cells assessed as cleavage of pro caspase 3 at 200 nM after 24 hrs in presence of 50 uM z-VAD by Western blot analysis; type: functional, cell-based; summary of the method: as §1
Histone deacetylase 4 = Histone deacetylase 4 (Homo sapiens, UniProt P56524); assay: Inhibition of recombinant human HDAC4 using Boc-Lys (trifluoroacetyl)-AMC as substrate preincubated for 1 hr followed by substrate addition and measured after 2 hrs by fluorescence based micro plate reader analysis; summary of the method: as §5
Sequence of Histone deacetylase 4 (P56524 whole entry): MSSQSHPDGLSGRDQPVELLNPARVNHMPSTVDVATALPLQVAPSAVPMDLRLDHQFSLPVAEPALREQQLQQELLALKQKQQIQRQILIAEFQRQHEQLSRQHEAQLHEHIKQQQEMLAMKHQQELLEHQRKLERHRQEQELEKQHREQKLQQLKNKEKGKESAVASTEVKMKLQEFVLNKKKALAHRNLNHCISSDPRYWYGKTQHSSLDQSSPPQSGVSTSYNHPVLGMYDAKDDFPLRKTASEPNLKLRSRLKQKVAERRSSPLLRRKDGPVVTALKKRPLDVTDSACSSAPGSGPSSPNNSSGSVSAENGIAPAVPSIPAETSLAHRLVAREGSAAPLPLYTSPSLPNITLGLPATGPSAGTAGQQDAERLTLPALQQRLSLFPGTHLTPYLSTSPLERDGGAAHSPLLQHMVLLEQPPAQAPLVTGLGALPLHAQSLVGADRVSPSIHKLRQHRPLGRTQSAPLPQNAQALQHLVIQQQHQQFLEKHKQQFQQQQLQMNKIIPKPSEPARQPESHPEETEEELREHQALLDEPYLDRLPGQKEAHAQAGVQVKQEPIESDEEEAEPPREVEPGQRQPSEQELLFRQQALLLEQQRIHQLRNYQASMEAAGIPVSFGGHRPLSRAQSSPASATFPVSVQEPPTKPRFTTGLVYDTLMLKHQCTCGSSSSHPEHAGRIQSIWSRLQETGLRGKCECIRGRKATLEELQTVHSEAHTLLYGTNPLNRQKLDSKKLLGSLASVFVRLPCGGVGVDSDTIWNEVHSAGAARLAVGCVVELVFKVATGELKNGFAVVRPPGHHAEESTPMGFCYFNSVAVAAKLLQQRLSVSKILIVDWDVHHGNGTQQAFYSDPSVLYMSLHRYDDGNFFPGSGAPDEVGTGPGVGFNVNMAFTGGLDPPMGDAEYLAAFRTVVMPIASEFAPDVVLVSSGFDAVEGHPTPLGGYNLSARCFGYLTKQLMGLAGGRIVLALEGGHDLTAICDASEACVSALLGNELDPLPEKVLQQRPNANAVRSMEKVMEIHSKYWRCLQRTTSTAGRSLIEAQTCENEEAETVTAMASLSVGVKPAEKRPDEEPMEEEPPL

CCCNNC(=O)/C=C/c1ccc(CNCCc2c(C)[nH]c3ccccc23)cc1.O=C(O)C(F)(F)F
inactive: Activity (MV4-11 [7])
0.893 µM: CC50 (SK-MEL-28)
> 10 µM: CC50 (OVCAR-5) | CC50 (A549) | CC50 (MCF7) | IC50 (Histone deacetylase 5) | CC50 (K562) | CC50 (ACHN) | CC50 (DU-145) | CC50 (OVCAR-8) | CC50 (NCI/ADR-RES) | IC50 (Histone deacetylase 9) | IC50 (Histone deacetylase 4)
4.28 µM: CC50 (U-251)
0.537 µM: CC50 (LOX IMVI)
0.46 µM: CC50 (NCI-H226)
active: Activity (RS4-11 [1]) | Activity (MV4-11 [2]) | Activity (MOLM-14) | Activity (HL-60) | inhibition (MV4-11 [3]) | Activity (RS4-11 [4]) | Activity (MV4-11 [5]) | inhibition (MV4-11 [6])
